Data as given in ChEMBL document CHEMBL3994574, “Novel hamamelitannin analogues for the treatment of biofilm related MRSA infections-A scaffold hopping approach” (Eur J Med Chem, 2017).

Tests used:
Staphylococcus aureus = assay: Growth inhibition of methicillin-resistant Staphylococcus aureus Mu50 after 20 hrs by broth microdilution method
Outline: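 MRSA Mu50 grown in Mueller-Hinton broth at 37 °C, aerobic. MIC found in triplicate in flat-bottom 96-well plates, using a procedure from earlier work. Highest concentration tested was […].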

[1] = test system: Staphylococcus aureus subsp. aureus Mu50; assay: Inhibition of quorum sensing system in methicillin-resistant Staphylococcus aureus Mu50 assessed as potentiation of vancomycin-mediated reduction in CFU/biofilm at 100 uM preincubated for 20 hrs followed by vancomycin addition measured after 24 hrs (reference value: 30 +/- 14%)
[2] = test system: Staphylococcus aureus subsp. aureus Mu50; assay: Inhibition of quorum sensing system in methicillin-resistant Staphylococcus aureus Mu50 assessed as potentiation of vancomycin-mediated reduction in CFU/biofilm at 100 uM after 24 hrs (reference value: 30 +/- 14%)
[3] = Inhibition of quorum sensing system in methicillin-resistant Staphylococcus aureus Mu50 assessed as potentiation of vancomycin-mediated reduction in CFU/biofilm preincubated for 20 hrs followed by vancomycin addition measured after 24 hrs; set-up: species or system Staphylococcus aureus subsp. aureus Mu50
[4] = Inhibition of quorum sensing system in methicillin-resistant Staphylococcus aureus Mu50 assessed as potentiation of vancomycin-mediated reduction in CFU/biofilm after 24 hrs; set-up: species or system Staphylococcus aureus subsp. aureus Mu50

SMILES | MIC (Staphylococcus aureus) [µM] | inhibition [1] [%] | inhibition [2] [%] | EC50 [3] [µM] | EC50 [4] [µM]
O=C(NC[C@]1(O)CO[C@H](CNC(=O)c2ccccc2Cl)C1)c1ccccc1 | > 500 | 21 | 65 |  | 
O=C(NC[C@@H]1CO[C@H](CNC(=O)c2ccccc2Cl)CO1)c1ccccc1 | > 500 | 95 | 91 | 5.57 | 13.1
O=C(NC[C@]1(O)CO[C@H](CNC(=O)c2ccccc2Cl)[C@H]1O)c1ccccc1 | > 500 | 88 | 92 | 0.389 | 7.98
O=C(NC[C@@H]1C[C@H](CNC(=O)c2ccccc2Cl)CN1)c1ccccc1 | > 500 | 54 | 50 |  | 
O=C(NC[C@H]1CN(C(=O)c2ccccc2)CCO1)c1ccccc1Cl | > 500 | -6 | 51 |  | 
O=C(NC[C@@H]1O[C@H](CNC(=O)c2ccccc2Cl)[C@@H](O)[C@H]1O)c1ccccc1 | > 500 | 93 | 95 | 2.6 | 3.71
O=C(NC[C@H]1CN(C(=O)c2ccccc2Cl)CCO1)c1ccccc1 | > 500 | -7 | 41 |  | 
O=C(NC[C@@H]1CN[C@H](CNC(=O)c2ccccc2Cl)C1)c1ccccc1 | > 500 | 62 | 47 |  | 
O=C(OC[C@H]1OC(O)[C@@](O)(COC(=O)c2cc(O)c(O)c(O)c2)[C@@H]1O)c1cc(O)c(O)c(O)c1 (stereo not given in full) [HAMAMELITANNIN] | > 500 | 57 | 57 | 146 | 165
